From ChEMBL document CHEMBL3352173, “Optimization of pyrrolamide topoisomerase II inhibitors toward identification of an antibacterial clinical candidate (AZD5099)” (J Med Chem, 2014)
Values after ≈ are worked out from the molar mass of the structure shown.

Key:
[1] = Percentage unbound in human plasma; assay type: ADME, cell-free
[2] = Solubility of the compound; assay type: physicochemical
Escherichia coli [3] = test: Antimicrobial activity against wild-type Escherichia coli Eco523 by broth microdilution/CLSI method; assay type: functional; details: Escherichia coli, Eco523; read-out: MIC
DNA gyrase subunit B = DNA gyrase subunit B (Staphylococcus aureus, UniProt P0A0K8); test: Inhibition of ATPase activity of Staphylococcus aureus GyrB
DNA gyrase subunit B, sequence (P0A0K8 whole entry): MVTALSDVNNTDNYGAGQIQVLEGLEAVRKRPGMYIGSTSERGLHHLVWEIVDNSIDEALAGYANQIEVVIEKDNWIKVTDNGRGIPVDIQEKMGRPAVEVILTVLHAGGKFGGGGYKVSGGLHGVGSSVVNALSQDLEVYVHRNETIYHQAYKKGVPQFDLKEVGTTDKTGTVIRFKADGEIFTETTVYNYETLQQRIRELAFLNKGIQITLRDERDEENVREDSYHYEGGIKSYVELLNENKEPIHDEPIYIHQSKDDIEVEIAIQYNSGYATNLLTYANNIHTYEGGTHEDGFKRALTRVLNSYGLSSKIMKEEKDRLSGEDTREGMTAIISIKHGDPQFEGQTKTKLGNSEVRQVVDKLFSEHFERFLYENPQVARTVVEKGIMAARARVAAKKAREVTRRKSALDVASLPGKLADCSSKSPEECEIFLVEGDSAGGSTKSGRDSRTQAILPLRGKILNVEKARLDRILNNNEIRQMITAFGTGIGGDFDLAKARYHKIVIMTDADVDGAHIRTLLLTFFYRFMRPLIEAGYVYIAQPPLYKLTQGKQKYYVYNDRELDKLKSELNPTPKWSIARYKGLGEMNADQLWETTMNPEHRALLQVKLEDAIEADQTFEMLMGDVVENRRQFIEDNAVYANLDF
Procedure, shortened: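 IC50 was determined against S. aureus GyrB in the routine screening assay. The enzyme concentration limits resolution below 10 nM.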

Staphylococcus aureus [4] = test: Antimicrobial activity against methicillin-sensitive Staphylococcus aureus by broth microdilution/CLSI method; assay type: functional; details: Staphylococcus aureus; read-out: MIC
Staphylococcus aureus [5] = test: Antimicrobial activity against methicillin, quinolone-resistant Staphylococcus aureus by broth microdilution/CLSI method; assay type: functional; details: Staphylococcus aureus; read-out: MIC
Escherichia coli [6] = test: Antimicrobial activity against Escherichia coli tolC- by broth microdilution/CLSI method; assay type: functional; details: Escherichia coli; read-out: MIC
Haemophilus influenzae = test: Antimicrobial activity against Haemophilus influenzae by broth microdilution/CLSI method; assay type: functional; details: Haemophilus influenzae; read-out: MIC
Streptococcus pneumoniae = test: Antibacterial activity against Streptococcus pneumoniae by broth microdilution/CLSI method; assay type: functional; details: Streptococcus pneumoniae; read-out: MIC
Streptococcus pyogenes = test: Antimicrobial activity against Streptococcus pyogenes by broth microdilution/CLSI method; assay type: functional
Moraxella catarrhalis = test: Antimicrobial activity against Moraxella catarrhalis by broth microdilution/CLSI method; assay type: functional; details: Moraxella catarrhalis; read-out: MIC
[7] = Ratio of MIC for methicillin, quinolone-resistant Staphylococcus aureus to fraction unbound in human plasma; assay type: ADME
[8] = Octanol-phosphate buffer distribution coefficient, log D of the compound at pH 7.4 by shake flask method; assay type: physicochemical

Row | SMILES | fraction unbound [1] | solubility [2] [µM] | MIC (Escherichia coli [3]) [µg/mL] | IC50 (DNA gyrase subunit B) [nM] | MIC (Staphylococcus aureus [4]) [µg/mL] | MIC (Staphylococcus aureus [5]) [µg/mL] | MIC (Escherichia coli [6]) [µg/mL] | MIC (Haemophilus influenzae) [µg/mL] | MIC (Streptococcus pneumoniae) [µg/mL] | MIC (Streptococcus pyogenes) [µg/mL] | MIC (Moraxella catarrhalis) [µg/mL] | Ratio [7] | logD [8]
1 | CO[C@H]1CN(c2nc(C(=O)NCCN3CCCC3=O)c(C(=O)O)s2)CC[C@H]1NC(=O)c1[nH]c(C)c(Cl)c1Cl | 0.076 | 870 (≈ 511 µg/mL) | 64 (≈ 109 µM) | < 10 | 0.35 (≈ 0.596 µM) | 1.4 (≈ 2.38 µM) | 0.71 (≈ 1.21 µM) | 0.5 (≈ 0.851 µM) | < 0.06 | < 0.06 | < 0.063 | 18 | 
2 | CO[C@H]1CN(c2nc(-c3nccn3C)c(C(=O)O)s2)CC[C@H]1NC(=O)c1[nH]c(C)c(Cl)c1Cl | 0.011 | 12 (≈ 6.16 µg/mL) | 8 (≈ 15.6 µM) | < 10 | < 0.06 |  | < 0.06 | 0.25 (≈ 0.487 µM) | < 0.06 | < 0.06 | < 0.06 | 5.2 | > 3
3 | CO[C@H]1CN(c2nc(-c3cncnc3)c(C(=O)O)s2)CC[C@H]1NC(=O)c1[nH]c(C)c(Cl)c1Cl | 0.011 | 260 (≈ 133 µg/mL) | > 100 | < 10 | 3.2 (≈ 6.26 µM) | 3.2 (≈ 6.26 µM) | 0.8 (≈ 1.56 µM) | 1.6 (≈ 3.13 µM) | < 0.1 | 0.4 (≈ 0.782 µM) | 0.4 (≈ 0.782 µM) | 290 | 0.35
4 | CO[C@H]1CN(c2nc(C(=O)NN3CCOCC3)c(C(=O)O)s2)CC[C@H]1NC(=O)c1[nH]c(C)c(Cl)c1Cl | 0.071 | > 1000 | > 64 | < 10 | 2 (≈ 3.56 µM) | 4 (≈ 7.12 µM) | 1 (≈ 1.78 µM) | 1.4 (≈ 2.49 µM) | 0.25 (≈ 0.445 µM) | 0.25 (≈ 0.445 µM) | 0.35 (≈ 0.623 µM) | 56 | -0.15
5 | CO[C@H]1CN(c2nc(C(N)=O)c(C(=O)O)s2)CC[C@H]1NC(=O)c1[nH]c(C)c(Cl)c1Cl | 0.043 | 280 (≈ 133 µg/mL) | > 8 | < 10 | 0.5 (≈ 1.05 µM) | 0.5 (≈ 1.05 µM) | 0.32 (≈ 0.672 µM) | 0.16 (≈ 0.336 µM) | 0.039 (≈ 0.0819 µM) | 0.039 (≈ 0.0819 µM) | 0.02 (≈ 0.042 µM) | 12 | 0.85
6 | CO[C@H]1CN(c2nc(-c3cncc(NCCN4CCN(C)CC4)n3)c(C(=O)O)s2)CC[C@H]1NC(=O)c1[nH]c(C)c(Cl)c1Cl | 0.027 | 36 (≈ 23.5 µg/mL) | 46 (≈ 70.5 µM) | 1.2 | 0.25 (≈ 0.383 µM) | 0.58 (≈ 0.889 µM) | 0.51 (≈ 0.781 µM) | 1 (≈ 1.53 µM) | 0.011 (≈ 0.0169 µM) | 0.031 (≈ 0.0475 µM) |  | 21 | 2
7 | CO[C@H]1CN(c2nc(C(=O)N(C)C)c(C(=O)O)s2)CC[C@H]1NC(=O)c1[nH]c(C)c(Cl)c1Cl (racemic) | 0.13 | > 1000 | > 8 | < 10 | 8 (≈ 15.9 µM) | > 8 | 2 (≈ 3.97 µM) | 8 (≈ 15.9 µM) | 4 (≈ 7.93 µM) |  | 2 (≈ 3.97 µM) | > 62 | -1
8 | CO[C@H]1CN(c2nc(-c3nccs3)c(C(=O)O)s2)CC[C@H]1NC(=O)c1[nH]c(C)c(Cl)c1Cl | < 0.01 | 16 (≈ 8.26 µg/mL) | 8 (≈ 15.5 µM) | < 9.8 | < 0.06 |  | 0.13 (≈ 0.252 µM) | 0.13 (≈ 0.252 µM) | < 0.06 | < 0.06 | < 0.06 | < 6.3 | 3.6
9 | CNC(=O)c1sc(N2CC[C@@H](NC(=O)c3[nH]c(C)c(Cl)c3Cl)[C@@H](OC)C2)nc1C(=O)O | < 0.01 | > 1000 | > 64 | < 10 |  | 2 (≈ 4.08 µM) | 2 (≈ 4.08 µM) |  | > 32 |  |  | > 200 | 
10 | CO[C@H]1CN(c2nc(-c3csc(N)n3)c(C(=O)O)s2)CC[C@H]1NC(=O)c1[nH]c(C)c(Cl)c1Cl | < 0.01 | < 1 | 4 (≈ 7.53 µM) | < 9.8 | < 0.06 |  | < 0.06 | 0.5 (≈ 0.941 µM) | < 0.06 | < 0.06 | < 0.06 | < 6.3 | 3
11 | CO[C@H]1CN(c2nc(C(=O)O)c(C(N)=O)s2)CC[C@H]1NC(=O)c1[nH]c(C)c(Cl)c1Cl (racemic) | 0.005 |  | > 8 | < 10 | > 8 |  | 1 (≈ 2.1 µM) | > 8 | 1 (≈ 2.1 µM) |  | 2 (≈ 4.2 µM) | 160 | -0.63
12 | CO[C@H]1CN(c2nc(-c3ncc[nH]3)c(C(=O)O)s2)CC[C@H]1NC(=O)c1[nH]c(C)c(Cl)c1Cl | < 0.01 | < 1 | > 64 | < 10 | 0.63 (≈ 1.26 µM) | 1 (≈ 2 µM) | < 0.06 | 1 (≈ 2 µM) | < 0.06 | 0.08 (≈ 0.16 µM) | < 0.06 | 100 | > 2.5
13 | CO[C@H]1CN(c2nc(CO)c(C(=O)O)s2)CC[C@H]1NC(=O)c1[nH]c(C)c(Cl)c1Cl (racemic) | 0.029 |  | > 8 | < 10 | > 8 |  | 1 (≈ 2.16 µM) | 8 (≈ 17.3 µM) | 2 (≈ 4.32 µM) |  | 1 (≈ 2.16 µM) | 17 | -0.27
14 | CO[C@H]1CN(c2nc(-c3ccccn3)c(C(=O)O)s2)CC[C@H]1NC(=O)c1[nH]c(C)c(Cl)c1Cl | 0.003 | < 1 | 8 (≈ 15.7 µM) | < 9.8 | < 0.06 |  | 0.13 (≈ 0.255 µM) | 0.5 (≈ 0.98 µM) | < 0.06 | < 0.06 | < 0.06 | < 21 | > 2.5
15 | CO[C@H]1CN(c2nc(C(=O)O)c(C)s2)CC[C@H]1NC(=O)c1[nH]c(C)c(Cl)c1Cl | 0.007 | > 1000 | > 8 | < 10 | 0.13 (≈ 0.291 µM) | 0.13 (≈ 0.291 µM) | 0.25 (≈ 0.559 µM) | 0.25 (≈ 0.559 µM) | 0.031 (≈ 0.0693 µM) | 0.063 (≈ 0.141 µM) | 0.063 (≈ 0.141 µM) | 19 | 1.2
16 | C#CCO[C@H]1CN(c2ncc(C(=O)O)s2)CC[C@H]1NC(=O)c1[nH]c(C)c(Cl)c1Cl | 0.03 | > 1000 | > 8 | < 10 | 0.25 (≈ 0.547 µM) | 0.25 (≈ 0.547 µM) | 0.13 (≈ 0.284 µM) | 0.13 (≈ 0.284 µM) | 0.016 (≈ 0.035 µM) | 0.016 (≈ 0.035 µM) | 0.016 (≈ 0.035 µM) |  | 0.44
17 | CO[C@H]1CO[C@@]2(CN(c3ncc(C(=O)O)s3)CC[C@H]2NC(=O)c2[nH]c(C)c(Cl)c2Cl)OC1 (relative stereo) | 0.053 | > 1000 | > 64 | < 10 | 4 (≈ 7.91 µM) | 8 (≈ 15.8 µM) | 1 (≈ 1.98 µM) | 2 (≈ 3.96 µM) | 0.063 (≈ 0.125 µM) | 0.063 (≈ 0.125 µM) | 1 (≈ 1.98 µM) |  | 0.15
18 | CS[C@H]1CN(c2ncc(C(=O)O)s2)CC[C@H]1NC(=O)c1[nH]c(C)c(Cl)c1Cl (racemic) | 0.015 | > 1000 | > 8 | < 10 | 0.13 (≈ 0.289 µM) | 0.25 (≈ 0.556 µM) | 0.25 (≈ 0.556 µM) | 0.13 (≈ 0.289 µM) | 0.016 (≈ 0.0356 µM) | 0.016 (≈ 0.0356 µM) | < 0.008 |  | 0.72
19 | COCc1nc(N2CC[C@@H](NC(=O)c3[nH]c(C)c(Cl)c3Cl)[C@@H](OC)C2)sc1C(=O)O | 0.034 | > 1000 | > 8 | < 10 | 0.5 (≈ 1.05 µM) | 1 (≈ 2.09 µM) | 0.5 (≈ 1.05 µM) | 0.35 (≈ 0.733 µM) | 0.12 (≈ 0.251 µM) |  | 0.063 (≈ 0.132 µM) | 29 | 0.44
20 | Cc1[nH]c(C(=O)N[C@@H]2CCN(c3ncc(C(=O)O)s3)C[C@@H]2N=[N+]=[N-])c(Cl)c1Cl (racemic) | 0.038 | > 1000 | 32 (≈ 72 µM) | < 10 | 0.13 (≈ 0.293 µM) | 0.25 (≈ 0.563 µM) | < 0.063 | < 0.063 | < 0.063 | < 0.063 | < 0.063 |  | 0.53
21 | CO[C@H]1CO[C@]2(CN(c3ncc(C(=O)O)s3)CC[C@H]2NC(=O)c2[nH]c(C)c(Cl)c2Cl)OC1 (relative stereo) | 0.053 | > 1000 | > 64 | < 10 | 4 (≈ 7.91 µM) | 4 (≈ 7.91 µM) | 1 (≈ 1.98 µM) | 1 (≈ 1.98 µM) | 0.063 (≈ 0.125 µM) | 0.063 (≈ 0.125 µM) | 0.13 (≈ 0.257 µM) |  | -0.18
22 | CO[C@H]1CN(c2nc(C(=O)N3CCOCC3)c(C(=O)O)s2)CC[C@H]1NC(=O)c1[nH]c(C)c(Cl)c1Cl (racemic) | 0.14 | 200 (≈ 109 µg/mL) | > 8 | < 10 | 8 (≈ 14.6 µM) | > 8 | 4 (≈ 7.32 µM) | 8 (≈ 14.6 µM) | 2 (≈ 3.66 µM) |  | 2 (≈ 3.66 µM) | > 57 | -0.99
